Data set [1] can be described thus: Clearance in mouse liver microsomes at 10 uM after 60 mins by HPLC-MS/MS analysis. The class given is ADME. In general terms: Liver microsomes are a subcellular fraction often used to study metabolism.
Data set [2] can be described thus: Lipophilicity, log D of the compound at 20 uM at pH 7.4 by HPLC-MS/MS analysis. The class given is physicochemical. The conditions noted are these: buffer.
Data set [3] in a line: Clearance in Sprague-Dawley rat at 5 mg/kg, iv and 20 mg/kg, po by LC-MS/MS analysis. It is filed as ADME, organism-based. The conditions noted are these: in vivo. Put shortly: (§1)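 Rats were dosed i.v. at 5 mpk and orally at 20 mpk. Clearance and oral bioavailability were calculated from mean plasma concentrations of 2 rats.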
The nature of data set [4]: Clearance in rat liver microsomes at 10 uM after 60 mins by HPLC-MS/MS analysis. It is filed as ADME.
Data set [5] is described as follows: Aqueous solubility of the compound at pH 7.4 by HPLC-MS/MS analysis. It is filed as physicochemical. The note with it: buffer.
The nature of data set [6]: Oral bioavailability in Sprague-Dawley rat at 20 mg/kg by LC-MS/MS analysis. The class given is ADME, organism-based. The conditions noted are these: in vivo. Put shortly:
as §1

The target of data set [7] is GABA-A receptor; anion channel. Briefly: Displacement of [3H]TBPS from GABAA receptor in Sprague-Dawley rat brain cortical membrane after 90 mins by liquid scintillation spectrometry.
Data set [8] in a line: Clearance in human liver microsomes at 10 uM after 60 mins by HPLC-MS/MS analysis. It is filed as ADME.
Data set [9] has as its target GABA-A receptor; alpha-1/beta-2/gamma-2 (Homo sapiens) (UniProt P14867+P47870+P18507). Briefly: Selectivity ratio of EC50 for recombinant alpha1beta2gamma2 GABAA receptor (unknown origin) expressed in LTK cells to EC50 for recombinant alpha4beta3delta GABAA receptor (unknown origin) expressed in CHO cells. The class given is cell-based.
Data set [10] can be described thus: Ratio of drug level in brain to plasma in Sprague-Dawley rat at 5 mg/kg, iv after 30 mins by LC-MS/MS analysis. The class given is ADME, organism-based. Further details: dose 5 mg/kg, route intravenous. The conditions noted are these: read-out: BPR. Put shortly:
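Brain and plasma were sampled at a single point 30 min after the i.v. 5 mpk dose. The ratio was calculated from mean concentrations of 2 rats.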

Data set [11] concerns the target GABA-A receptor; agonist GABA site. Briefly: Positive allosteric modulation of recombinant alpha1beta2gamma2 GABAA receptor (unknown origin) expressed in LTK cells assessed as potentiation of GABA-induced channel current treated for 30 s prior to GABA stimulation for 2s by Q-patch assay. It is filed as cell-based, Homo sapiens.
A short description of data set [12]: Retention time of the compound by LC-MS analysis. The class given is physicochemical. An outline of the steps: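 Eluents were water and acetonitrile, each with TFA, run as a 5 to 95% acetonitrile gradient over 1.5 min at 1.5 mL/min. Capillary voltage was 3.5 kV and fragmentor voltage 50 V.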
Data set [13] concerns the target GABA-A receptor; agonist GABA site. Briefly: Positive allosteric modulation of recombinant alpha4beta3delta GABAA receptor (unknown origin) expressed in CHO cells assessed as potentiation of GABA-induced channel current treated for 30 s prior to GABA stimulation for 2s by manual patch assay. The class given is cell-based, Homo sapiens.

Molecules are shown by their SMILES. pEC50, pIC50: −log10 of the molar value. ≈ marks a conversion by molar mass, not a printed value.

For orientation: logD means lipophilicity at a set pH, counting ionised and neutral species. A lower logD goes with a more hydrophilic compound. What is called solubility is the concentration that dissolves in the medium under given conditions. A higher solubility goes with a readily soluble substance. By bioavailability is commonly meant dose-corrected exposure relative to a reference, in per cent. The term pIC50 denotes the negative decadic logarithm of the IC50, by convention in mol/L. A higher pIC50 goes with a low IC50. The term pEC50 denotes the EC50 on a negative log10 scale, so that one unit is a factor of ten. For `C[C@@]1(O)CC[C@H]2[C@H](CC[C@@H]3[C@@H]2CC[C@]2(C)[C@@H](C(=O)Cn4cc5ncccc5n4)CC[C@@H]32)C1`, the CLhep predicted at 10 µM in data set [1] was 60 mL/min/kg; in [4] it was 55.7 mL/min/kg; in data set [8], 4.5 mL/min/kg. In data set [2], the logD at 20 µM was 4.7. The compound also had a clearance in data set [3] of 73.3 mL/min/kg. This compound also returned a solubility in data set [5] of 12.4 µM (≈ 5.4 µg/mL). Besides, the bioavailability in data set [6] turned out to be 1.5%. In addition, the pIC50 in data set [7] was 8.22. Further, the Ratio EC50 in data set [9] was > 8. The Kp at 0.5 h in [10] was determined as 1.3. For the same compound, the pEC50 is < 5.52 in data set [11] and 6.46 in data set [13]. The Retention_time in data set [12] is reported as 0.81 min.
With `C[C@@]1(O)CC[C@H]2[C@H](CC[C@@H]3[C@@H]2CC[C@]2(C)[C@@H](C(=O)Cn4ncnn4)CC[C@@H]32)C1`, the CLhep predicted at 10 µM in data set [1] was 67.5 mL/min/kg; in data set [4], 39.3 mL/min/kg; in [8], 5.5 mL/min/kg. In addition, the logD at 20 µM in data set [2] came to 4.5. This compound also had a clearance in data set [3] of 18.3 mL/min/kg. In data set [5], this compound gave a solubility of 2.5 µM (≈ 0.966 µg/mL). The bioavailability in data set [6] is 41%. In addition, in data set [7], the pIC50 is 8.22. For the same compound, in [10], the Kp at 0.5 h amounted to 2.3. Besides, the figures for the pEC50 in [11] and in [13] were 5.94 and 6.46, respectively. This compound gave a Retention_time in data set [12] of 0.87 min.
Take `C[C@@]1(O)CC[C@H]2[C@@H](CC[C@@H]3[C@@H]2CC[C@]2(C)[C@@H](C(=O)Cn4ncnn4)CC[C@@H]32)C1`: the results for the CLhep predicted at 10 µM in data set [1], in data set [4] and in data set [8] were 33.8 mL/min/kg, 14.3 mL/min/kg and 1.67 mL/min/kg, respectively. In [2], this compound came in with a logD at 20 µM of 4.5. In data set [3], this compound showed a clearance of 8.33 mL/min/kg. Further, in [5], the concentration in solution (solubility) came to 0.9 µM (≈ 0.348 µg/mL). This compound displayed a bioavailability in data set [6] of 67%. Further, in data set [7], the pIC50 is 7.51. The Kp at 0.5 h in [10] was 2. In addition, the pEC50 in [11] was 6.02; in data set [13], 6.53. For the same compound, in data set [12], the Retention_time came out at 0.88 min.
Consider `C[C@@]1(O)CC[C@H]2[C@H](CC[C@@H]3[C@@H]2CC[C@]2(C)[C@@H](C(=O)Cn4cc5ccncc5n4)CC[C@@H]32)C1`, for which the CLhep predicted at 10 µM in [1] was 33.8 mL/min/kg; in data set [4] it was 55.7 mL/min/kg; in data set [8], 4.5 mL/min/kg. Moreover, in data set [2], the logD at 20 µM is 4.7. The compound further gave a clearance in [3] of 58.3 mL/min/kg. Also, the solubility in [5] was 1.2 µM (≈ 0.523 µg/mL). In data set [6], this compound yielded a bioavailability of 40%. In data set [7], this compound showed a pIC50 of 7.80. In addition, the Ratio EC50 in data set [9] is > 17. Also, the Kp at 0.5 h in [10] was 2.1. Also, the pEC50 is < 5.52 in data set [11] and 6.75 in data set [13]. This compound also yielded a Retention_time in data set [12] of 0.75 min.
On to `C[C@@]1(O)CC[C@H]2[C@H](CC[C@@H]3[C@@H]2CC[C@]2(C)[C@@H](C(=O)Cn4nccn4)CC[C@@H]32)C1`, for which the CLhep predicted at 10 µM in data set [1] was 67.5 mL/min/kg; in data set [4] it was 45 mL/min/kg; in data set [8], 3.17 mL/min/kg. In addition, the logD at 20 µM in [2] amounted to 4.6. The compound further gave a clearance in data set [3] of 38.3 mL/min/kg. In addition, in data set [5], the solubility is 7.3 µM (≈ 2.81 µg/mL). In data set [6], this compound gave a bioavailability of 27%. This compound also had a pIC50 in data set [7] of 7.96. The Kp at 0.5 h in [10] was 1.8. Further, the pEC50 is 6.90 in data set [11] and 6.62 in data set [13]. Moreover, the Retention_time in data set [12] was 0.87 min.
